Measured values from ChEMBL document CHEMBL1212863, “Synthesis, and biological evaluation of 2-(4-aminophenyl)benzothiazole derivatives as photosensitizing agents” (2010).
Active and inactive are the calls of the source. No cut-off for these calls is given here.

Legend:
[1] = Cell cycle arrest in human BCC cells assessed as accumulation at sub G1 phase at 4 uM incubated for 4 hrs followed by 1 J/cm'2 UV irradiation measured after 24 hrs […]; type: functional
Method in brief: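 BCC cells (ATCC; RPMI1640, 10% FCS) exposed 4 h to agent, rinsed, irradiated in PBS with UVA (365 nm peak, 0.75 mW/cm²) at 1 J/cm². After 24 h, cells were fixed in 50% cold ethanol at −20 °C, treated with 100 µg/mL RNase A for 20 min at 37 °C, and stained with 50 µg/mL PI. 10,000 events were read by flow cytometry; the sub-G1 fraction was counted as apoptotic.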

[2] = tested on: BCC; test: Induction of apoptosis in human BCC cells assessed as increase in intracellular H2O2 level at 4 uM incubated for 4 hrs followed by 1 J/cm'2 UV irradiation […]; type: functional, cell-based
Method in brief: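 ROS was measured in BCC cells given 0–4 µM drug, with or without catalase (800 U/mL) pretreatment, and then irradiated with UVA. Immediately after irradiation, DCFH-DA (10 µM) was added for 30 min at 37 °C. DCF fluorescence was read by flow cytometry on FL-1.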

[3] = Induction of apoptosis in human BCC cells assessed as decrease in intracellular ATP level at 2 uM incubated for 4 hrs followed by 1 J/cm'2 UV irradiation […]; type: functional; parameters: scale not given: the % may be the effect or the level left
[4] = Induction of apoptosis in human BCC cells assessed as caspase3 activation at 4 uM incubated for 4 hrs followed by 1 J/cm'2 UV irradiation measured after 24 hrs […]
[5] = Phototoxicity against human BCC cells assessed as cell viability at 4 uM incubated for 4 hrs followed by 1 J/cm'2 UV irradiation measured after 24 hrs by MTT assay; type: functional; settings: light or radiation study, read-out: Activity
Method in brief: (§1)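 MTT assay: BCC cells were seeded at 2500/well and attached overnight. Cells were incubated 4 h with drug in triplicate, rinsed, irradiated in PBS with 365 nm UVA (0.25, 0.5 or 1 J/cm²), then returned to medium. After 24 h, MTT was added for 2 h at 37 °C, formazan was dissolved in DMSO, and absorbance was read at 540 nm relative to untreated controls.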

[6] = Phototoxicity against human BCC cells assessed as cell viability at 4 uM incubated for 4 hrs followed by 0.25 J/cm'2 UV irradiation measured after 24 hrs by MTT assay; type: functional; settings: light or radiation study, read-out: Activity; method in brief: as §1
[7] = tested on: BCC; test: Induction of apoptosis in human BCC cells assessed as decrease in mitochondrial potential at 2 uM incubated for 4 hrs followed by 1 J/cm'2 UV irradiation measured after 24 hrs; type: functional, cell-based
Method in brief: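 BCC dishes grown 24 h were pretreated 4 h at 0, 2 or 4 µM and given 1 J/cm² UVA, then trypsinized. Cells were stained 30 min at room temperature with DiOC₆ (100 nM/mL), washed, and read immediately by flow cytometry (FL-1, 530/30 nm). The percentage of cells with reduced Δψmt was scored from 10,000 cells. Three independent experiments were run.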

[8] = tested on: BCC; test: Induction of ERK phosphorylation in human BCC cells at 4 uM incubated for 4 hrs followed by 1 J/cm'2 UV irradiation
[9] = Phototoxicity against human BCC cells assessed as cell viability at 4 uM incubated for 4 hrs followed by 0.5 J/cm'2 UV irradiation measured after 24 hrs by MTT assay; type: functional; settings: light or radiation study, read-out: Activity; method in brief: as §1
[10] = Induction of apoptosis in human BCC cells assessed as decrease in intracellular ATP level at 4 uM incubated for 4 hrs followed by 1 J/cm'2 UV irradiation […]; type: functional; parameters: scale not given: the % may be the effect or the level left
[11] = target: c-Jun N-terminal kinase, JNK (Homo sapiens) (UniProt P45983+P53779+P45984); test: Inhibition of JNK phosphorylation in human BCC cells at 4 uM incubated for 4 hrs followed by 1 J/cm'2 UV irradiation; type: cell-based
Method in brief: (§2)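 BCC cells were exposed to drug with UVA irradiation. Blots were blocked in 5% milk/PBS-T and probed for total and phospho-ERK, p38 and JNK. HRP secondaries and chemiluminescence were used; bands were quantified by densitometric scanning.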

[12] = tested on: BCC; test: Inhibition of MAPK phosphorylation in human BCC cells at 4 uM incubated for 4 hrs followed by 1 J/cm'2 UV irradiation; type: cell-based; method in brief: as §2
[13] = Induction of apoptosis in human BCC cells assessed as caspase3 activation at 4 uM incubated for 4 hrs followed by 1 J/cm'2 UV irradiation measured after 24 hrs […]; type: functional; settings: in the assay text read “2 uM” for “4 uM”
Method in brief: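 Caspase-3 was measured in BCC cells 24 h after 4 h drug exposure and 1 J/cm² UVA (365 nm) given in PBS. Pellets were lysed in cold buffer (25 µL per 10⁶ cells), spun at 12,000 rpm for 10 min at 4 °C, and the supernatant assayed colorimetrically by pNA release at 405 nm. Results are mean SD.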

For `Cc1cc(-c2nc3ccc(C(F)(F)F)cc3s2)ccc1N`, the Activity [1] was 6.4%.
`COc1ccc2nc(-c3ccc(N)cc3)sc2c1` gave an Activity [1] of 6.5%.
`CCc1ccc2nc(-c3ccc(N)c(C)c3)sc2c1` gave an Activity [1] of 13.8%.
Compound `CCc1ccc2nc(-c3ccc(N)cc3)sc2c1` has an Activity [1] of 29.2%.
In the case of `Nc1ccc(-c2nc3ccc(C(F)(F)F)cc3s2)cc1`, the Activity [2] was “Active”, the Activity [3] was 30% and the Activity [4] was 27.5%. For the same compound, the viability at 4 µM [5] was 45%, the Activity [1] was 35.4% and the viability at 4 µM [6] was 71%. The Activity [7] was “Active”, the Activity [8] was “Active” and the viability at 4 µM [9] was 65%. For the same compound, the Activity [10] was 45%, the Activity [11] was “inactive” and the Activity [12] was “inactive”. It also gave an Activity [13] of 19.5%.
With `Cc1cc(-c2nc3ccccc3s2)ccc1N` the Activity [1] was 13.6%.
`COc1cccc2nc(-c3ccc(N)cc3)sc12` gave an Activity [1] of 24.4%.
For `Nc1ccc(-c2nc3ccccc3s2)cc1`, the Activity [1] was 6.5%.
In the case of `COc1ccc2nc(-c3ccc(N)c(C)c3)sc2c1`, the Activity [1] was 14.8%.
`Cc1ccc2nc(-c3ccc(N)cc3)sc2c1` gave an Activity [1] of 13.4%.
